In PubChem BioAssay AID624366 (Broad Institute, 2012) one finds AC50 data, which are given here for 40 compounds.

Where “and” joins values, the source holds several entries; their conditions need not be identical. Identical values can stand only once. Calls of active or inactive are those of the source.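 How the source made its calls: active means signal drop with fitted AC50 no more than twice the top valid dose in every repeat run; inconclusive means mixed run calls, flat 30 to 70% drop, or poor fit; inactive means the rest.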 Where only a bound is given, the exact number is not on record here.

This experiment relates to SK-MEL-5 viability, CellTiter-Glo ATP luminescence, 24 h. Kind of experiment: ATP-based viability of SK-MEL-5 melanoma cells – cell-based, CellTiter-Glo luminescence, dry powder, set 4, orthogonal assay for MITF inhibitor project, dose response (AID 624366). Put shortly:
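Assay system: parental SK-MEL-5 melanoma cells. Buffer or medium: medium without phenol red. Schedule: 24 h treatment at 37 °C, 5 min RT read. Detection: CellTiter-Glo luminescence measuring cellular ATP. Read-out: viability via ATP level.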
`O=C(NC1=C(N2CCCCC2)C(=O)c2ccccc2C1=O)c1ccc(Br)cc1`: the AC50 is > 70 µM (inactive). `O=C1C(Nc2ccccc2)=C(NS(=O)(=O)c2ccccc2[N+](=O)[O-])C(=O)c2ccccc21`: the AC50 is > 70 µM (inactive). In the case of `CN1CCN(C2=C(NS(=O)(=O)c3ccc(Br)s3)C(=O)c3ccccc3C2=O)CC1` it was 23.6 µM. On to `O=C1C=C(NS(=O)(=O)c2cccs2)C(=O)c2ccccc21`, for which the AC50 is 9.28 µM. In the case of `O=C1C(Nc2ccccc2)=C(c2ccccc2)C(=O)c2ccccc21` it was 27.3 µM; in that of `C=CCNC1=C(N(C)C(C)=O)C(=O)c2ccccc2C1=O`, 0.843 µM; in that of `NC1=C(NS(=O)(=O)c2ccc(Br)cc2)C(=O)c2ccccc2C1=O`, 28.1 µM. Then `NC1=C(NS(=O)(=O)c2cccs2)C(=O)c2ccccc2C1=O`, with 11.3 µM; and `O=C1C(NS(=O)(=O)c2ccccc2)=C(c2ccccc2)C(=O)c2ccccc21`, with > 70 µM (inactive). For the compound `COC1=C(NS(=O)(=O)c2ccccc2)C(=O)c2ccccc2C1=O`, the AC50 is 15.8 µM. Consider `NC1=C(c2ccc(OC(F)(F)F)cc2)C(=O)c2ccccc2C1=O`, for which the AC50 was > 70 µM (inactive). Take `CNC1=CC(=O)c2ccccc2C1=O`: the AC50 is > 70 µM (inactive). Then `NC1=CC(=O)c2ccccc2C1=O`, with 11 µM.

For the compound `CCN1CCN(C2=C(NS(=O)(=O)c3ccc(Br)s3)C(=O)c3ccccc3C2=O)CC1`, the AC50 was > 70 µM (inactive). In the case of `O=C1C(NS(=O)(=O)c2ccc(Br)s2)=C(N2CCOCC2)C(=O)c2ccccc21` it was 27.6 µM; in that of `C=CCNC1=C(Cl)C(=O)c2ccccc2C1=O`, 15.4 µM. In the case of `CCN1CCN(C2=C(NC(=O)c3ccc(Br)cc3)C(=O)c3ccccc3C2=O)CC1` it was 11 µM; in that of `C[C@@H](NC1=C(Nc2ccccc2)C(=O)c2ccccc2C1=O)c1ccccc1`, > 70 µM (inactive). For the compound `Cc1nc2ccccc2n1/N=C/c1ccc([N+](=O)[O-])s1`, the AC50 was > 70 µM (inactive). In the case of `NC1=C(NS(=O)(=O)c2ccccc2)C(=O)c2ccccc2C1=O`, the AC50 is 14 µM.

Turning to `CCN(CC)CCNC1=C(Nc2ccccc2)C(=O)c2ccccc2C1=O`, the AC50 was > 70 µM (inactive). In the case of `COC1=C(NS(=O)(=O)c2cccs2)C(=O)c2ccccc2C1=O` it was 23.7 µM; in that of `O=C1C=C(NS(=O)(=O)c2ccc(Br)cc2)C(=O)c2ccccc21`, 10 µM; in that of `O=C1C=C(NS(=O)(=O)c2ccccc2)C(=O)c2ccccc21`, 5.83 µM. In the case of `O=C1C(Nc2ccccc2)=C(N2CCCCC2)C(=O)c2ccccc21` it was 25.3 µM. Then `O=C(NC1=C(N2CCOCC2)C(=O)c2ccccc2C1=O)c1ccc(Br)cc1`, with > 70 µM (inactive). On to `O=C1C=C(Nc2ccccc2)C(=O)c2ccccc21`, for which the half-maximal activity concentration (AC50) was 3.44 µM and 3.95 µM. Then `C=C1C(=O)OC2C1CC/C(C)=C\CCC1(C)OC21` (stereo not given), with > 70 µM (inactive); and `O=C1C(NS(=O)(=O)c2ccc(Br)s2)=C(N2CCCCC2)C(=O)c2ccccc21`, with 23.9 µM. In the case of `COC1=C(NS(=O)(=O)c2ccc(Br)cc2)C(=O)c2ccccc2C1=O` it was 11.3 µM; in that of `CCN(CC)CCCNC1=C(Nc2ccccc2)C(=O)c2ccccc2C1=O`, 24.4 µM; in that of `CC(=O)N(C)C1=C(N2CCN(C)CC2)C(=O)c2ccccc2C1=O`, 5.48 µM. `O=C1C(Nc2ccccc2)=C(N2CCSCC2)C(=O)c2ccccc21`: the AC50 was > 70 µM (inactive).

Take `CC1CCN(CC(CS(=O)(=O)c2ccc([N+](=O)[O-])cc2)N2CCC(C)CC2)CC1` (stereo not given): the AC50 is > 70 µM (inactive). Take `CN1CCN(C2=C(Nc3ccccc3)C(=O)c3ccccc3C2=O)CC1`: the concentration at half-maximal activity (AC50) is 34.2 µM. In the case of `CN1CCN(C2=C(NC(=O)c3ccc(Br)cc3)C(=O)c3ccccc3C2=O)CC1` it was 8 µM; in that of `NC1=C(NC(=O)c2ccccc2)C(=O)c2ccccc2C1=O`, 12.3 µM; in that of `O=C(NC1=C(N2CCSCC2)C(=O)c2ccccc2C1=O)c1ccc(Br)cc1`, > 70 µM (inactive). Consider `CC(=O)N(C)C1=C(N2CCCCC2)C(=O)c2ccccc2C1=O`, for which the AC50 is 6.71 µM. In the case of `COC1=C(Nc2ccccc2)C(=O)c2ccccc2C1=O` it was 3.02 µM.

Broadly, the AC50 is the midpoint of the concentration-response curve, whichever way the signal moves.
